Test results: paper PMC8210434 (ACS Omega, 2021)

Assays:
human AT1R = molecular target: T1, human AT1R (Homo sapiens, UniProt P30556); assay: AT1R competitive binding assay; conditions: 10 μM
T1 sequence (P30556 1-359): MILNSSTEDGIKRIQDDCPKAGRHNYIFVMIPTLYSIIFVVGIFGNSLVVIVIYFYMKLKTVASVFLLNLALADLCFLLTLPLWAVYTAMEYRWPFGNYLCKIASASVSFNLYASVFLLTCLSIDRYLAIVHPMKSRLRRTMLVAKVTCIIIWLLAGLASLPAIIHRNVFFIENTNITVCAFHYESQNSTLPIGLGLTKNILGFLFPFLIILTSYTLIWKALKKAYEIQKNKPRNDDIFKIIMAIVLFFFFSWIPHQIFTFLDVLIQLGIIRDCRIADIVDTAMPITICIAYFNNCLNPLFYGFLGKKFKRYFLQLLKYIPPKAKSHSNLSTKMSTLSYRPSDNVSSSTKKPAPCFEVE

[1] = Liver microsome stability assay, rat; type: in vitro ADME; conditions: liver microsomes, pH 7.4
[2] = In vivo pharmacokinetic study in rats; conditions: male, Sprague Dawley, rat, plasma
[3] = Liver microsome stability assay, human; type: in vitro ADME; conditions: liver microsomes, pH 7.4
[4] = Human hepatocytes metabolic stability assay; type: in vitro ADME; conditions: cryopreserved hepatocytes
[5] = Plasma protein binding by equilibrium dialysis, rat; type: in vitro ADME; conditions: pH 7.4
[6] = Plasma protein binding by equilibrium dialysis, human; type: in vitro ADME; conditions: pH 7.4
[7] = Caco-2 cell permeability assay; type: in vitro ADME; conditions: human, Caco-2, pH 7.4
CYP1A2 = molecular target: T2, CYP1A2 (Homo sapiens, UniProt P05177); assay: CYP inhibition assay, CYP1A2; type: in vitro ADME
T2 sequence (P05177 1-516): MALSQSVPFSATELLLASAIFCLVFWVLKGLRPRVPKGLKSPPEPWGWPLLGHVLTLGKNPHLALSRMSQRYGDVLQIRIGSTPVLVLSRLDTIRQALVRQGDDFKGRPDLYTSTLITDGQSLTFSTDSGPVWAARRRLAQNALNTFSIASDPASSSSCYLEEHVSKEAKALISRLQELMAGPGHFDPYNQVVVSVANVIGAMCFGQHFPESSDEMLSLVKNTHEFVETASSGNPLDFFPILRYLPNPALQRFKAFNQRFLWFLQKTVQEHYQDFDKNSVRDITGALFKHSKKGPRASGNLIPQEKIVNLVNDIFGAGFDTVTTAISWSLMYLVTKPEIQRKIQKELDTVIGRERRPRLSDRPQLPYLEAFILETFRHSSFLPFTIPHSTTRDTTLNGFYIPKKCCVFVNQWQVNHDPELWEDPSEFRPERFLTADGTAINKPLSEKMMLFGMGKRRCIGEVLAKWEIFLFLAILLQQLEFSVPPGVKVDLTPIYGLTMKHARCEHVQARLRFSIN

CYP2C8 = molecular target: T3, CYP2C8 (Homo sapiens, UniProt P10632); assay: CYP inhibition assay, CYP2C8; type: in vitro ADME
T3 sequence (P10632 1-490): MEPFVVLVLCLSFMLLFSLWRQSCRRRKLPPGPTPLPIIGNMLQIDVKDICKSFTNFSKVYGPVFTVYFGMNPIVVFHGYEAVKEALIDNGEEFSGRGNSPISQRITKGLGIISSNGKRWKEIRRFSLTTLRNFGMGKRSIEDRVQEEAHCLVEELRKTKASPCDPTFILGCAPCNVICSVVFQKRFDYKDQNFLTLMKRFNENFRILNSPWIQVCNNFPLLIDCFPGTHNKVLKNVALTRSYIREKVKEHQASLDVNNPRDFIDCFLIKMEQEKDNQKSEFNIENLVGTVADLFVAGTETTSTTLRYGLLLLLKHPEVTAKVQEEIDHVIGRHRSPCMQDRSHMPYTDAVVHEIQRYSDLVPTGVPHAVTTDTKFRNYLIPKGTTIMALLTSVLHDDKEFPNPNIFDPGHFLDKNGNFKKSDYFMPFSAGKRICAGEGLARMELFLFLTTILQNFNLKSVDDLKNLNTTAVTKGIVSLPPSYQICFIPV

CYP2C9 = CYP2C9 (Homo sapiens, UniProt P11712); assay: CYP inhibition assay, CYP2C9; type: in vitro ADME
CYP2C9, sequence (P11712 whole entry): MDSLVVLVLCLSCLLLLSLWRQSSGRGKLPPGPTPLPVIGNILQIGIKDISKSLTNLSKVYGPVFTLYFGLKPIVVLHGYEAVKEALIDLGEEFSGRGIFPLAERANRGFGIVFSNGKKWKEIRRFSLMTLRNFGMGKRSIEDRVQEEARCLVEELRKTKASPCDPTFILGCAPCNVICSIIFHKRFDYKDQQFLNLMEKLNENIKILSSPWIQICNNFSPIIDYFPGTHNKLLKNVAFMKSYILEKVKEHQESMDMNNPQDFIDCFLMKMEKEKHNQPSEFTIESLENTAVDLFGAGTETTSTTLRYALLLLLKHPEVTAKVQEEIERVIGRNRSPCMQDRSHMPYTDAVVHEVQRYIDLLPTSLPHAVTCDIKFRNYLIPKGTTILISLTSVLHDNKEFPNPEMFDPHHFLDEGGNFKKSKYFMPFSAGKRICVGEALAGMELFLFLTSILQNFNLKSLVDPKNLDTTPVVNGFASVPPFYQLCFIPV

CYP2C19 = CYP2C19 (Homo sapiens, UniProt P33261); assay: CYP inhibition assay, CYP2C19; type: in vitro ADME
CYP2C19, sequence (P33261 whole entry): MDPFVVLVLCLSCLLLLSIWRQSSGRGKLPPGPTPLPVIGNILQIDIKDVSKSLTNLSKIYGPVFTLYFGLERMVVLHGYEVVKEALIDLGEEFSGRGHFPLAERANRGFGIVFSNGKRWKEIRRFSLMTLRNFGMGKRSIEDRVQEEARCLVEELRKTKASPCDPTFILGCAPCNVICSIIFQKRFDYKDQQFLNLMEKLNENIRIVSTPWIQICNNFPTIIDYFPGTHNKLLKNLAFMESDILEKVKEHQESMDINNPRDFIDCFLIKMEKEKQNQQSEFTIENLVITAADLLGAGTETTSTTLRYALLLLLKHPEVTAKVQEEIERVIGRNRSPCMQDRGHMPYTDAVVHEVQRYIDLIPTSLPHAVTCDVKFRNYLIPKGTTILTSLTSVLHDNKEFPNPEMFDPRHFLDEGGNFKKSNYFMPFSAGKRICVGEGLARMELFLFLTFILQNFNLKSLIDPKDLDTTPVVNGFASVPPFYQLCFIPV

CYP2D6 = CYP2D6 (Homo sapiens, UniProt P10635); assay: CYP inhibition assay, CYP2D6; type: in vitro ADME
CYP2D6, sequence (P10635 whole entry): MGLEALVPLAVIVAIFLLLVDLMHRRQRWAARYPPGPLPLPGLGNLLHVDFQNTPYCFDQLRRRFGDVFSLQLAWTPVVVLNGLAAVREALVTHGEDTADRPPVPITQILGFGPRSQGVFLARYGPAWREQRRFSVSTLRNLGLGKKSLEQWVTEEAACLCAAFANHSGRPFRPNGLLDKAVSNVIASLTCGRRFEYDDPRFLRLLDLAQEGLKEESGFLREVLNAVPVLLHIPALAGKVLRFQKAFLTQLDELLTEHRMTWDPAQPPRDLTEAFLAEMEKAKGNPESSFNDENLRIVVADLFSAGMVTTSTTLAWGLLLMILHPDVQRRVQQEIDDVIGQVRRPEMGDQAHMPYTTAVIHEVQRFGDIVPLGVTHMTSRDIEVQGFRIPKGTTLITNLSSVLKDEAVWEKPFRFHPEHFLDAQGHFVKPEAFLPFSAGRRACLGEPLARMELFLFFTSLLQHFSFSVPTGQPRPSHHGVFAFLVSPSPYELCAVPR

CYP3A4 = CYP3A4 (Homo sapiens, UniProt P08684); assay: CYP inhibition assay, CYP3A4; type: in vitro ADME
CYP3A4, sequence (P08684 whole entry): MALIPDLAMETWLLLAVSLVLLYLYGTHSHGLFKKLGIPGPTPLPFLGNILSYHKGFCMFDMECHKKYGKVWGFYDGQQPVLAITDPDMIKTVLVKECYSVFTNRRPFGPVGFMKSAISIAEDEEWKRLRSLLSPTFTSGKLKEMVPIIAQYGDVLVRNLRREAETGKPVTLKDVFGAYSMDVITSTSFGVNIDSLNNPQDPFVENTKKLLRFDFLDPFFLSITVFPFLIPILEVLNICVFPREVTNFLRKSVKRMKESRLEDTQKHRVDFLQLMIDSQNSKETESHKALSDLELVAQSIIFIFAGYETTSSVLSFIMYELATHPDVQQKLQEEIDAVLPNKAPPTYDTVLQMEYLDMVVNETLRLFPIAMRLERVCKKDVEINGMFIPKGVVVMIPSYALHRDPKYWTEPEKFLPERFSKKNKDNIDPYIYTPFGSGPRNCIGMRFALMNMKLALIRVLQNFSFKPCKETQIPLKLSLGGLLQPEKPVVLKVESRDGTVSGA

hERG channel = hERG channel (Homo sapiens, UniProt Q12809); assay: hERG patch clamp assay; type: cell-based
hERG channel, sequence (Q12809 whole entry): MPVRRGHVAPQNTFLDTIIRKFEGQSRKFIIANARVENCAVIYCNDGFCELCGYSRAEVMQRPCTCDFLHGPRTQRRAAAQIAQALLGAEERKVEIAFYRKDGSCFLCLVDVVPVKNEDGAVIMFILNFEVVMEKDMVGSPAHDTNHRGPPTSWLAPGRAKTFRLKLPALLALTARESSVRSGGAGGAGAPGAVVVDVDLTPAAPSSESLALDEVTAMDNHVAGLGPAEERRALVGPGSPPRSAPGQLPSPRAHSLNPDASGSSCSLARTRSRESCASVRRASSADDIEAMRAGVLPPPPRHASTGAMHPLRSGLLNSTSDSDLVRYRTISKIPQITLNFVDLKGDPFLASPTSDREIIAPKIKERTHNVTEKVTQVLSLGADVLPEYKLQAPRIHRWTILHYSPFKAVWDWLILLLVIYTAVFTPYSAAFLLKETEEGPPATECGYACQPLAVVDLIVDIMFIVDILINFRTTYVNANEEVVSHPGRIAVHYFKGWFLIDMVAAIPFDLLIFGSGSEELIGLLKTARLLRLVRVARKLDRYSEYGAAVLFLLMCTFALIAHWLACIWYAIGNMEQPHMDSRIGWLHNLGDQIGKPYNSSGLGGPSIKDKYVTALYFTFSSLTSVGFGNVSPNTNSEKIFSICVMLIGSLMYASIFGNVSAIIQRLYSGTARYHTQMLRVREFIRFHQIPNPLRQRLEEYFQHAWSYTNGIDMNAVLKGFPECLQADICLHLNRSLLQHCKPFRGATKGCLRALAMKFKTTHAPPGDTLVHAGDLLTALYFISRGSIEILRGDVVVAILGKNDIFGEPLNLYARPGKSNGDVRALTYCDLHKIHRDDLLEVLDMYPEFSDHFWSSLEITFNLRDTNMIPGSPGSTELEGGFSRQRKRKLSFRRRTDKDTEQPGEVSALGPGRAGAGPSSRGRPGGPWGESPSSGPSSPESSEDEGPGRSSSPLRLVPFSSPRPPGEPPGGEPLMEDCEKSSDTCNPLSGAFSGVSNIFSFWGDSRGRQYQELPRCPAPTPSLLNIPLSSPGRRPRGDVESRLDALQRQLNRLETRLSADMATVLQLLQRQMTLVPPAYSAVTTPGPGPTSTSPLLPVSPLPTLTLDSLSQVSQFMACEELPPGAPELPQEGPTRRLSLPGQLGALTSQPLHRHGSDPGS

NG108-15 cells = assay: NG108-15 neurite outgrowth assay; type: cell-based; conditions: 1 μM compound, 0.1 μM angiotensin II, three days
CCI rats = assay: Chronic constriction injury; type: in vivo, Sprague–Dawley rats; conditions: orally dosed
rats = assay: Non-GLP 7-day acute rat toxicity study; type: in vivo, Sprague Dawley rats
In short: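 Rats received test compound daily for 7 days (non-GLP) at 200, 400 and 800 mg/kg/day, alongside a vehicle group. Endpoints were adverse events, laboratory abnormalities, salivary discharge scored 1 h after dosing, and gross anatomy of kidneys, hearts and livers compared with vehicle.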

AT2R = conditions: read-out: IC50 measured via a radiolabeled ligand-binding assay; cited from earlier work
monkeys = conditions: 39 weeks of chronic dosing; cited from earlier work

COc1ccc2c(c1OCc1ccc(OC(F)(F)F)cc1)C[C@@H](C(=O)O)N(c1nc3ccc(F)cc3o1)C2 [Compound 28]
hAT1R antagonistic activity at the highest tested concentration (human AT1R): none of them showed any hAT1R antagonistic activity

COc1ccc2c(c1OCc1ccccc1)C[C@@H](C(=O)O)N(C(=O)C(c1ccccc1)c1ccccc1)C2 [EMA401]
CLint scaled at 1 μM [1]: 1.55 ± 0.06 L/h/kg
clearance ([2]; iv, 1 mg/kg): 0.84 ± 0.06 L/h/kg
half-life ([2]; iv, 1 mg/kg): 1.6 ± 0.3 h
AUC(0-t) ([2]; po, 10 mg/kg): 1.47 ± 0.709 µg·h/mL
Cmax ([2]; po, 10 mg/kg): 0.47 ± 0.197 µg/mL
bioavailability ([2]; po, 10 mg/kg): 12 ± 6%
CLint scaled at 1 μM [3]: 1.5 ± 0.066 L/h/kg
CLint scaled at 1 μM [4]: 3.96 L/h/kg
fraction unbound at 6 h, 1 μM [5]: < 0.001
fraction unbound at 6 h, 1 μM [6]: < 0.001
Papp A→B at 90 min, 10 µM [7]: 33 ± 3 nm/s
Papp B→A at 90 min, 10 µM [7]: 245 nm/s
IC50 (CYP1A2): > 50 µM
IC50 (CYP2C8): 20 µM
IC50 (CYP2C9): 7.4 µM
IC50 (CYP2C19): > 50 µM
IC50 (CYP2D6): > 50 µM
IC50 (CYP3A4): > 50 µM
IC50 (hERG channel): > 10 µM
hERG potassium channel activity (hERG channel; concentrations up to 10 μM): no hERG potassium channel activity
effect on neurite outgrowth induced by angiotensin II (NG108-15 cells): abolished neurite outgrowth induced by angiotensin II
paw withdrawal threshold responsive to tactile stimulation (von Frey) (CCI rats): significantly increased paw withdrawal threshold
salivary discharge (rats; rat, 200, 400, and 800 mg/kg/day, 1 h after dosage): in high-, medium-, and low-dose groups
gross anatomy vs vehicle group (rats; rat, 7 days, kidneys, hearts, livers): no distinguishable gross anatomy differences
tolerability (rats; rat, oral gavage, 200, 400, and 800 mg/kg/day for 7 days): well tolerated with no serious adverse events or significant laboratory abnormalities
toxicity finding after chronic dosing (monkeys): hepatotoxicity in monkeys

CC(C)C[C@H](CN)CC(=O)O [pregabalin]
paw withdrawal threshold responsive to tactile stimulation (von Frey) (CCI rats): significantly increased paw withdrawal threshold
